Results taken from ChEMBL document CHEMBL1140759, “Synthesis, anti-Toxoplasma gondii and antimicrobial activities of benzaldehyde 4-phenyl-3-thiosemicarbazones and 2-[(phenylmethylene)hydrazono]-4-oxo-3-phenyl-5-thiazolidineacetic acids” (Bioorg Med Chem, 2008).
≈ marks a conversion by molar mass, not a printed value.

Legend:
Toxoplasma gondii [1] = test: Antiparasitic activity against Toxoplasma gondii infected african green monkey Vero cells at 2 mM assessed as infected cells; type: functional
Procedure, shortened: (§1)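 Vero cells were infected with RH-strain tachyzoites (5:1 parasite:cell) for 1 h, washed with PBS, and grown 24 h at 37 °C in medium 199 with 5% FCS. Compound was then added for 24 h. Cells were fixed with Bouin's, stained with Giemsa, and at least 400 cells were counted by light microscopy for the percentage infected. Hydroxyurea and sulfadiazine served as references.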

Toxoplasma gondii [2] = test: Antiparasitic activity against Toxoplasma gondii infected african green monkey Vero cells at 0.1 mM assessed as infected cells; type: functional; procedure, shortened: as §1
Toxoplasma gondii [3] = test: Antiparasitic activity against Toxoplasma gondii infected african green monkey Vero cells at 5 mM assessed as infected cells; type: functional; procedure, shortened: as §1
Toxoplasma gondii [4] = test: Antiparasitic activity against Toxoplasma gondii infected african green monkey Vero cells at 8 mM assessed as infected cells; type: functional; procedure, shortened: as §1
Toxoplasma gondii [5] = test: Antiparasitic activity against Toxoplasma gondii infected african green monkey Vero cells at 20 mM assessed as infected cells; type: functional; procedure, shortened: as §1
Vero = test: Inhibition of uninfected african green monkey Vero cells; type: cell-based; conditions: Chlorocebus sabaeus
Toxoplasma gondii [6] = test: Inhibition of Toxoplasma gondii infected in african green monkey Vero cells; type: functional, organism-based
Procedure, shortened: (§2)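 Infected Vero cultures were exposed to compound at 0.01–30 mM for 24 h, in triplicate per assay. IC50 for infected cells and intracellular parasites was derived by non-linear regression, using trypan blue exclusion.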

Toxoplasma gondii [7] = test: Inhibition of intracellular parasite Toxoplasma gondii; type: functional, organism-based; procedure, shortened: as §2
Staphylococcus aureus = test: Antimicrobial activity against Staphylococcus aureus at 300 ug/disc; type: functional; conditions: read-out: IZ
Procedure, shortened: (§3)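 Disc diffusion on agar plates inoculated with a standardized microbial suspension, with paper discs carrying known compound amounts. DMSO-only discs served as negative controls, and chloramphenicol, rifampicin (bacteria) or nistatin (fungi) as references. The read-out is the mean inhibition zone diameter in mm. Each run was done three times and repeated if results differed.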

Bacillus subtilis = test: Antimicrobial activity against Bacillus subtilis at 300 ug/disc; type: functional; conditions: read-out: IZ; procedure, shortened: as §3
Micrococcus luteus = test: Antimicrobial activity against Micrococcus luteus at 300 ug/disc; type: functional; conditions: read-out: IZ; procedure, shortened: as §3
Escherichia coli = test: Antimicrobial activity against Escherichia coli at 300 ug/disc; type: functional; conditions: read-out: IZ; procedure, shortened: as §3
Klebsiella pneumoniae = test: Antimicrobial activity against Klebsiella pneumoniae at 300 ug/disc; type: functional; conditions: read-out: IZ; procedure, shortened: as §3
Enterococcus faecalis = test: Antimicrobial activity against Streptococcus faecalis at 300 ug/disc; type: functional; conditions: read-out: IZ; procedure, shortened: as §3
Mycolicibacterium phlei = test: Antimicrobial activity against Mycobacterium phlei at 300 ug/disc; type: functional; conditions: read-out: IZ; procedure, shortened: as §3
[8] = system: Mycolicibacterium smegmatis; test: Antimicrobial activity against Mycobacterium smegmatis at 300 ug/disc; type: functional; conditions: read-out: IZ; procedure, shortened: as §3
[9] = system: Mycobacterium tuberculosis; test: Antimicrobial activity against Mycobacterium tuberculosis at 300 ug/disc; type: functional; conditions: read-out: IZ
Procedure, shortened: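 Agar disc diffusion: paper discs loaded with compound placed on agar plates seeded with a standardised microbial suspension. DMSO-only discs served as negative control. Chloramphenicol and rifampicin (bacteria) or nistatin (fungi) gave reference zones. Read-out was mean zone of inhibition diameter (mm). Each experiment was run three times and repeated if results differed.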

Saccharomyces cerevisiae = test: Antimicrobial activity against Saccharomyces cerevisiae at 300 ug/disc; type: functional; conditions: read-out: IZ; procedure, shortened: as §3
Candida [10] = test: Antimicrobial activity against Candida sp. IMUR1224 at 300 ug/disc; type: functional; conditions: read-out: IZ; procedure, shortened: as §3
Candida albicans = test: Antimicrobial activity against Candida albicans at 300 ug/disc; type: functional; conditions: read-out: IZ; procedure, shortened: as §3
Candida [11] = test: Antimicrobial activity against Candida sp. IMUR4249 at 300 ug/disc; type: functional; conditions: read-out: IZ; procedure, shortened: as §3
Candida [12] = test: Antimicrobial activity against Candida sp. IMUR720 at 300 ug/disc; type: functional; conditions: read-out: IZ; procedure, shortened: as §3
Candida [13] = test: Antimicrobial activity against Candida sp. IMUR4249; type: functional
Procedure, shortened: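 Tube dilution MIC, run on compounds with a disc-diffusion zone of at least 18 mm. The DMSO stock (1 mg/mL) was serially diluted to 10–220 µg/mL final in medium, and strains were inoculated at 10^8/mL. Media were tryptic soy or nutrient agar for bacteria and Sabouraud liquid for fungi, incubated 24–48 h at 37 °C (bacteria) or 30 °C (fungi). MIC is the lowest concentration giving clear tubes.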

SMILES	Activity (Toxoplasma gondii [1]) [%]	Activity (Toxoplasma gondii [2]) [%]	Activity (Toxoplasma gondii [3]) [%]	Activity (Toxoplasma gondii [4]) [%]	Activity (Toxoplasma gondii [5]) [%]	IC50 (Vero) [µM]	IC50 (Toxoplasma gondii [6]) [µM]	IC50 (Toxoplasma gondii [7]) [µM]	zone of inhibition at 300 µg/disc (Staphylococcus aureus) [mm]	zone of inhibition at 300 µg/disc (Bacillus subtilis) [mm]	zone of inhibition at 300 µg/disc (Micrococcus luteus) [mm]	zone of inhibition at 300 µg/disc (Escherichia coli) [mm]	zone of inhibition at 300 µg/disc (Klebsiella pneumoniae) [mm]	zone of inhibition at 300 µg/disc (Enterococcus faecalis) [mm]	zone of inhibition at 300 µg/disc (Mycolicibacterium phlei) [mm]	zone of inhibition at 300 µg/disc [8] [mm]	zone of inhibition at 300 µg/disc [9] [mm]	zone of inhibition at 300 µg/disc (Saccharomyces cerevisiae) [mm]	zone of inhibition at 300 µg/disc (Candida [10]) [mm]	zone of inhibition at 300 µg/disc (Candida albicans) [mm]	other results
Cc1cccc(/C=N/N=C2\SC(CC(=O)O)C(=O)N2c2ccccc2)c1 (stereo not drawn)	15.54	66	16.19	10.13	0	9000	1000	500	< 7	< 7	22	< 7	< 7	11	< 7	< 7	< 7	< 7	< 7	9	zone of inhibition at 300 µg/disc (Candida [11]): < 7 mm; zone of inhibition at 300 µg/disc (Candida [12]): < 7 mm
COc1cccc(/C=N/N=C2\SC(CC(=O)O)C(=O)N2c2ccccc2)c1 (stereo not drawn)	28.71	34.16	7.3	4.16	0	5000	3000	100	14	9	22	< 7	< 7	11	< 7	< 7	< 7	< 7	< 7	< 7	zone of inhibition at 300 µg/disc (Candida [11]): 18 mm; MFC (Candida [13]): 70 µg/mL (≈ 183 µM); MIC (Candida [13]): 80 µg/mL (≈ 209 µM); zone of inhibition at 300 µg/disc (Candida [12]): < 7 mm
COc1cc(/C=N/N=C2\SC(CC(=O)O)C(=O)N2c2ccccc2)cc(OC)c1OC (stereo not drawn)	14.33	55.57	15.63	7.2	0	2000	1000	500	< 7	19	25	< 7	< 7	< 7	< 7	< 7	< 7	< 7	< 7	10	zone of inhibition at 300 µg/disc (Candida [11]): 15 mm; zone of inhibition at 300 µg/disc (Candida [12]): < 7 mm
COc1ccc(/C=N/N=C2\SC(CC(=O)O)C(=O)N2c2ccccc2)c(OC)c1 (stereo not drawn)	39.5	66.36	0	0	0	5000	2000	500	< 7	< 7	15	< 7	< 7	< 7	< 7	< 7	< 7	12	< 7	13	zone of inhibition at 300 µg/disc (Candida [11]): 20 mm; MFC (Candida [13]): 70 µg/mL (≈ 169 µM); MIC (Candida [13]): 80 µg/mL (≈ 193 µM); zone of inhibition at 300 µg/disc (Candida [12]): < 7 mm
O=C(O)CC1S/C(=N\N=C\c2ccccc2)N(c2ccccc2)C1=O (stereo not drawn)	48.5	69.7	14.6	0	0	5000	4000	1000	< 7	15	20	< 7	< 7	12	7	9	14	< 7	< 7	8	zone of inhibition at 300 µg/disc (Candida [11]): < 7 mm; zone of inhibition at 300 µg/disc (Candida [12]): < 7 mm
CN(C)c1ccc(/C=N/N=C2\SC(CC(=O)O)C(=O)N2c2ccccc2)cc1 (stereo not drawn)	0	50.58	0	0	0	1000	50	50	< 7	< 7	10	< 7	< 7	< 7	< 7	< 7	< 7	< 7	< 7	< 7	zone of inhibition at 300 µg/disc (Candida [11]): 16 mm; zone of inhibition at 300 µg/disc (Candida [12]): < 7 mm
O=C(O)CC1S/C(=N\N=C\c2ccc(F)cc2)N(c2ccccc2)C1=O (stereo not drawn)	10.2	21.7	0	0	0	2000	50	50	< 7	14	15	< 7	< 7	16	7	12	14	< 7	< 7	8	zone of inhibition at 300 µg/disc (Candida [11]): 22 mm; MFC (Candida [13]): 70 µg/mL (≈ 188 µM); MIC (Candida [13]): 80 µg/mL (≈ 215 µM); zone of inhibition at 300 µg/disc (Candida [12]): < 7 mm
O=C(O)CC1S/C(=N\N=C\c2ccccc2F)N(c2ccccc2)C1=O (stereo not drawn)	16.14	70.79	0	0	0	2000	2000	1000	< 7	15	25	< 7	< 7	16	7	13	14	< 7	< 7	7	zone of inhibition at 300 µg/disc (Candida [11]): 20 mm; MFC (Candida [13]): 70 µg/mL (≈ 188 µM); MIC (Candida [13]): 80 µg/mL (≈ 215 µM); zone of inhibition at 300 µg/disc (Candida [12]): < 7 mm
O=C(O)CC1S/C(=N\N=C\c2ccc(Cl)cc2)N(c2ccccc2)C1=O (stereo not drawn)	35.3	68.15	0	0	0	2000	1500	500	< 7	13	21	< 7	< 7	15	12	15	17	< 7	< 7	8	zone of inhibition at 300 µg/disc (Candida [11]): 20 mm; MFC (Candida [13]): 140 µg/mL (≈ 361 µM); MIC (Candida [13]): 150 µg/mL (≈ 387 µM); zone of inhibition at 300 µg/disc (Candida [12]): < 7 mm
